Source: ChEMBL document CHEMBL3822382 (Eur J Med Chem, 2016)
Calls of active or inactive are those of the source. The calls are words filed in the database; no cut-off is given here.

What was measured:
[1] = system: 518A2; experiment: Effect on microtubule structure in human 518A2 cells at 100 nM incubated for 24 hrs by DAPI staining based immunofluorescence microscopic analysis; assay type: cell-based
Outline: (§1)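 518A2 cells (25,000/well) on coverslips treated 24 h with 100 nM. Cells fixed in 4% formaldehyde, permeabilized and blocked (Triton X-100/BSA). Stained with mouse anti-alpha-tubulin (37 °C, 1 h) and AlexaFluor-488 secondary; nuclei counterstained with DAPI (1 µg/mL). Imaged by fluorescence microscopy at 400×.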

[2] = system: Chorioallantoic membrane; experiment: Antivascular activity in fertilized white leghorn chicken egg chorioallantoic membrane assessed as blood vessel hemorrhage at 5 nmol after 12 hrs by stereomicroscopic analysis; assay type: functional, tissue-based; details: Gallus gallus
Outline: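 Fertilized white leghorn SPF eggs were incubated to day 5 at 37 °C and 50–60% humidity. A shell window was cut, 6 mm silicon rings were placed on developing CAM vessels, and eggs were incubated another 24 h. Compound (500 μM in PBS; 10 μL = 5 nmol, 20 μL = 10 nmol) or DMSO was pipetted inside the ring. Vessel changes were imaged by stereomicroscope at 0, 12 and 24 h.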

[3] = system: HT-29; experiment: Cell cycle arrest in combretastatin A-4 resistant human HT-29 cells assessed as mitotic cells at 100 nM after 24 hrs by propidium iodide/immunostaining method (reference value: 3.1 to 3.2%); assay type: functional
Outline: (§2)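 HT-29 cells (200,000/well) were treated 24 h with 100 nM indole, 5 μM CA-4 or DMSO. Cells were trypsinized, fixed in 4% formaldehyde (20 min, RT) and permeabilized in 90% ice-cold methanol (30 min). They were immunostained with anti-phospho-histone H3 (Ser10) (5 μg/mL, 37 °C, 1 h) plus an AlexaFluor-488 secondary, then stained with PI/RNase (30 min, 37 °C). Flow cytometry of 10,000 single cells assigned G1/S/G2/M.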

[4] = system: HT-29; experiment: Cell cycle arrest in combretastatin A-4 resistant human HT-29 cells assessed as mitotic cells at 50 nM after 24 hrs by propidium iodide/immuno-staining method (reference value: 3.1 to 3.2%); assay type: functional
[5] = system: HT-29; experiment: Cell cycle arrest in combretastatin A-4 resistant human HT-29 cells assessed as accumulation at G1 phase at 50 nM after 24 hrs by propidium iodide staining-based flow cytometry (reference value: 68.1 +/- 0.3%); assay type: functional
[6] = system: HT-29; experiment: Cell cycle arrest in combretastatin A-4 resistant human HT-29 cells assessed as accumulation at G2 phase at 100 nM after 24 hrs by propidium iodide staining-based flow cytometry (reference value: 15.6 +/- 0.1%); assay type: functional; outline: as §2
[7] = Cell cycle arrest in human 518A2 cells assessed as accumulation at subG1 phase at 100 nM after 24 hrs by propidium iodide staining-based flow cytometry (reference value: 3.8%); assay type: functional
[8] = Cell cycle arrest in human 518A2 cells assessed as accumulation at G1 phase at 100 nM after 24 hrs by propidium iodide staining-based flow cytometry (reference value: 49.5%); assay type: functional
[9] = Cell cycle arrest in human 518A2 cells assessed as accumulation at G2/M phase at 100 nM after 24 hrs by propidium iodide staining-based flow cytometry (reference value: 26.3%); assay type: functional
[10] = Cell cycle arrest in human 518A2 cells assessed as apoptotic index ratio at 100 nM after 24 hrs by propidium iodide staining-based flow cytometry relative to control; assay type: functional
[11] = system: 518A2; experiment: Induction of microtubule disruption in human 518A2 cells at 100 nM incubated for 24 hrs by DAPI staining based immunofluorescence microscopic analysis; assay type: cell-based; outline: as §1
[12] = system: Chorioallantoic membrane; experiment: Antivascular activity in fertilized white leghorn chicken egg chorioallantoic membrane assessed as disruption of preformed blood vessel at 2.5 nmol after 12 hrs by stereomicroscopic analysis; assay type: functional, tissue-based; details: Gallus gallus
[13] = system: HT-29; experiment: Antivascular activity against in combretastatin A-4 resistant human HT-29 cells xenografted in fertilized white leghorn chicken egg chorioallantoic membrane assessed as blood vessel destruction at 5 nmol after 24 hrs by hematoxylin and eosin staining based stereomicroscopic analysis; assay type: functional, cell-based
Outline: (§3)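 Pellets of 1 × 10⁶ HT-29 cells in 10 μL of 1:1 matrigel/serum-free RPMI (gelled 30 min, 37 °C) were placed on the CAM of fertilized eggs and left 48 h. Then 100 μL of a 50 μM PBS dilution (5 nmol) was pipetted outside a silicon ring around the pellet; DMSO served as control. After 24 h, stereomicroscopy was done, and micro-xenografts were explanted, formalin-fixed, paraffin-embedded and HE-stained.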

[14] = system: HT-29; experiment: Antivascular activity against in combretastatin A-4 resistant human HT-29 cells xenografted in fertilized white leghorn chicken egg chorioallantoic membrane assessed as blood vessel hemorrhage at 5 nmol after 24 hrs by hematoxylin and eosin staining based stereomicroscopic analysis; assay type: functional, cell-based; outline: as §3
[15] = system: HT-29; experiment: Antivascular activity against in combretastatin A-4 resistant human HT-29 cells xenografted in fertilized white leghorn chicken egg chorioallantoic membrane assessed as loss of cell to cell interaction at 5 nmol after 24 hrs by hematoxylin and eosin staining based stereomicroscopic analysis; assay type: functional; outline: as §3
[16] = system: 1411HP; experiment: Vascular disrupting activity against multidrug resistant human 1411HP cells xenografted in athymic nude mouse assessed as discoloration of tumor at 100 mg/kg, ip after 24 hrs; assay type: functional, organism-based
Outline: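 Athymic nude mice carried subcutaneous flank xenografts from 8 million cells in PBS. A single intraperitoneal dose of 100 mg/kg was given, and tumor discoloration was photographed 24 h later.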

[17] = system: 1411HP; experiment: Vascular disrupting activity against multidrug resistant human 1411HP cells xenografted in athymic nude mouse assessed as disruption of blood vessel at 100 mg/kg, ip after 24 hrs by hematoxylin and eosin staining based microscopic analysis; assay type: functional, organism-based
Outline: (§4)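 Athymic nude mice carried subcutaneous flank xenografts from 8 million cells. A single intraperitoneal dose of 100 mg/kg was given. After 24 h tumors were explanted, fixed in 5% formalin, paraffin-embedded and HE-stained for microscopic examination of vessels, hemorrhage and necrosis.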

[18] = system: 1411HP; experiment: Vascular disrupting activity against multidrug resistant human 1411HP cells xenografted in athymic nude mouse assessed as hemorrhage at 100 mg/kg, ip after 24 hrs by hematoxylin and eosin staining based microscopic analysis; assay type: functional, organism-based; outline: as §4
[19] = system: 1411HP; experiment: Vascular disrupting activity against multidrug resistant human 1411HP cells xenografted in athymic nude mouse assessed as tumor necrosis at 100 mg/kg, ip after 24 hrs by hematoxylin and eosin staining based microscopic analysis; assay type: functional, organism-based; outline: as §4
[20] = system: A2780cisR; experiment: Vascular disrupting activity against human A2780cis cells xenografted in athymic nude mouse assessed as hemorrhage at 100 mg/kg, ip after 24 hrs by hematoxylin and eosin staining based microscopic analysis; assay type: functional, organism-based; outline: as §4
[21] = system: A2780cisR; experiment: Vascular disrupting activity against human A2780cis cells xenografted in athymic nude mouse assessed as tumor necrosis at 100 mg/kg, ip after 24 hrs by hematoxylin and eosin staining based microscopic analysis; assay type: functional, organism-based; outline: as §4
[22] = system: A2780cisR; experiment: Antitumor activity against human A2780cis cells xenografted in athymic nude mouse assessed as reduction in tumor growth at 40 mg/kg, ip administered on day 3, 7, 10 and 14; assay type: functional, organism-based

Compound: COc1cc(-c2ncn(C)c2-c2ccc3c(c2)c(Cl)cn3C)cc(OC)c1OC
- Activity [1]: inactive
- Activity [2]: Active

Compound: COc1cc(-c2ncn(C)c2-c2ccc3c(c2)c(Cl)cn3C)cc(Br)c1OC.Cl
- Activity [3]: 77.8%
- Activity [4]: 28%
- Activity [5]: 43.5%
- Activity [6]: 4.6%
- Activity [7]: 7.4%
- Activity [8]: 41%
- Activity [9]: 33.9%
- Ratio [10]: 4.4
- Activity [11]: Active
- Activity [12]: Active
- Activity [13]: Active
- Activity [14]: Active
- Activity [15]: Active
- Activity [16]: Active
- Activity [17]: Active
- Activity [18]: Active
- Activity [19]: Active
- Activity [20]: Active
- Activity [21]: Active
- Activity [22]: Active
